# Assay outcomes deposited in PubChem by several laboratories.
# CHOP inhibitor: inhibitors of CHOP promoter induction, primary screen, cell-based, unfolded protein response, luciferase reporter | inhibition, % at 10 µM | 3.8% of 220,000 active | AID 2732, 2010 | CHO-K1 CHOP-promoter luciferase, tunicamycin-induced, 15-18 h;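 active = compounds that reduced the stress-induced luciferase reporter signal by more than about 70% of percent inhibition, limit read from the data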;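 also: 0% = tunicamycin plus vehicle and 100% = wells without tunicamycin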
# PREPL inhibitor: PREPL enzyme inhibitors, primary screen, biochemical, fluorescence polarization; AID 2751, 2010; recombinant PREPL, fluorescence polarization activity-based probe; inhibition, % at 5.96 µM; 0.68% of 320,000 active; Prolyl endopeptidase-like (Homo sapiens), Q4J6C6; in the data active = inhibition above about 43%;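 also: 0% = enzyme with DMSO and 100% = wells lacking enzyme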
# Target sequence (Q4J6C6 whole entry, looked up): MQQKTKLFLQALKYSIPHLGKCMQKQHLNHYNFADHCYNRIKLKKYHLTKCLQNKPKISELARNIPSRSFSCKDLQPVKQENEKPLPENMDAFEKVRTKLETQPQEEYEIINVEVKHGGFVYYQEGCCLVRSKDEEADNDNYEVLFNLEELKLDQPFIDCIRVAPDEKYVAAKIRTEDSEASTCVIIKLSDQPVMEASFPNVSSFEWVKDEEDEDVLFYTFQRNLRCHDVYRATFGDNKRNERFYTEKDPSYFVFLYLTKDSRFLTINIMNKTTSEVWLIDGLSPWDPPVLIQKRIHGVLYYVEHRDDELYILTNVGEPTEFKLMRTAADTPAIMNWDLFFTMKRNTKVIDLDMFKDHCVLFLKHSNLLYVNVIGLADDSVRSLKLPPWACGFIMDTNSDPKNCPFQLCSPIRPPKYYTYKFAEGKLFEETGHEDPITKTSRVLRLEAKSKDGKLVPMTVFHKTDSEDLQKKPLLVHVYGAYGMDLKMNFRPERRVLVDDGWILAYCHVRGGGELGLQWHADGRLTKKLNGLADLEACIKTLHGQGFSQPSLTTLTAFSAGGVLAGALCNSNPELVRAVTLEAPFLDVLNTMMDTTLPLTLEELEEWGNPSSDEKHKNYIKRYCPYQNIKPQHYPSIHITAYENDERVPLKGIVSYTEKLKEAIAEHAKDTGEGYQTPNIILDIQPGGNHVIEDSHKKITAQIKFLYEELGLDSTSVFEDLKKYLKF
# CSC inhib: cancer stem cell viability inhibitors, primary screen, luminescence | 1.1% of 300,000 active | inhibition, % at 7.5 µM | cancer stem cell-like cells viability; in the data active = inhibition above about 75%; tested in HMLE shEcad cells
# Beta apoptosis: inhibitors of cytokine-induced beta cell apoptosis, primary screen, luminescence; INS-1E cytokine-induced death, ATP luminescence, 48 h; percent of positive-control rescue, neutral wells zero; protection from apoptosis, % (no concentration beside the values); 0.8% of 300,000 active;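 active = Every replicate reaches about 75%, or at least half do and their mean reaches it too, limit read from the data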;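 also: 0% = cytokine-treated negative control wells and 100% = positive control rescue; higher means more ATP so stronger rescue from cytokine killing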
# NR3A LBD binder: binders of NR3A ligand-binding domain, primary screen, biophysical, differential scanning fluorimetry, uHTS; NR3A LBD differential scanning fluorimetry, Tm shift; 0% = protein alone, 100% = glycine-bound protein; Tm shift relative to glycine control, % at 25 µM; Glutamate receptor ionotropic, NMDA 3A (GRIN3A) ligand-binding domain; 2.5% of 340,000 active; AID 1259313, 2017;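 active = melting temperature shift of at least 10% of the positive control shift, at one fixed dose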
# T cruzi inh: inhibitors of intracellular T. cruzi growth, primary screen, luminescence, NIH3T3 host cells; T. cruzi beta-gal in NIH3T3, 90 h; inhibition, % (concentration not given with the values); 1.4% of 300,000 active;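 active = mean inhibition across valid replicates above about 55%, limit read from the data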;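 also: signal also drops with host cell toxicity which is not excluded here; 0% = plate median of DMSO wells and 100% = zero luminescence signal; higher percent means less beta-gal luminescence so fewer parasites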
#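 Material: NIH/3T3 host cells with β-galactosidase reporter T. cruzi; Input: 5,000 host fibroblasts per well; Medium: DMEM, 2% fetal bovine serum; Compound: 50 nL DMSO compound solution per well; Schedule: 3 h host attachment, then at least 90 h co-culture; Detection: luminescent β-galactosidase signal after 60 min lysis.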
# Numbers without * were called inactive; x = not tested or not shown. In the library only some 6.7% were active in any assay of this set; here they are far more common.
SMILES,CHOP inhibitor,PREPL inhibitor,CSC inhib,Beta apoptosis,NR3A LBD binder,T cruzi inh
CCn1nc(C)c(CN2CCC(n3nccc3NC(=O)Cc3ccccc3)CC2)c1C,x,2,4,-9,14*,-3
COCc1cc(C)nc(N/N=C/c2ccc(-c3cc(C(=O)O)ccc3Cl)o2)c1C#N,5,6,x,-4,x,7
O=C(OCN1C(=O)c2ccccc2C1=O)C1CCCCC1,18,-3,-5,0,4,-5
O=C(Nc1nccs1)c1ccc(Cl)s1,17,-2,7,-5,2,-13
C/C(=N/NC(=O)c1cccs1)c1c(C)[nH]n(-c2nc3ccccc3s2)c1=O,-6,-11,59,79*,-11,0
Cc1cccc(CS(=O)(=O)c2nnc([C@H](Cc3ccccc3)NC(=O)OC(C)(C)C)o2)c1,115*,-2,95*,53,1,43
CCC(CC)C(=O)NCCN1CCN(C(=O)C(CC)CC)CC1,13,-6,-9,2,0,4
CC(C)(C)c1ccc2c(c1)OC(C(=O)N/N=C/c1ccc([N+](=O)[O-])o1)CO2 (centres undefined),14,3,29,-5,-4,60*
OC(COc1ccc(CNCCc2ccccc2F)cc1)CN1CCCCC1 (centres undefined),0,23,103*,3,2,39
COc1cccc(CN(C)CCCn2cnc(C(=O)Nc3ccc(C)c(C)c3)n2)c1,x,x,x,x,-2,x
CCc1ccccc1NC(=O)NC1CCCCCCC1,x,x,2,0,-1,x
COc1ccc(NS(=O)(=O)c2cccs2)cc1S(=O)(=O)N1CCOCC1,x,-2,-14,-1,-2,-3
CC1CCc2c(sc(NC(=O)c3ccccc3C(=O)O)c2C#N)C1 (centres undefined),-20,-1,-1,0,0,-4
COC(=O)Nc1ccc2c(c1)N(C(=O)CCCl)c1ccccc1S2,x,x,8,-7,-5,44
COc1cccc(/C=C/C(=O)c2ccc(NS(=O)(=O)c3ccc(C)cc3)cc2)c1,15,6,81*,4,18*,10
Cc1ccc(CNC(=O)CCC2CCCN(Cc3ccc4cccc(F)c4n3)C2)o1 (centres undefined),23,7,11,-8,-1,61*
Nc1c(C(=O)Nc2ccc3c(c2)OCCO3)nnn1Cc1ccccc1Cl,x,12,6,93*,2,-35
O=C(/C=C/c1ccco1)NC(=S)Nc1ccc(N2CCOCC2)c(Cl)c1,75*,6,60,13,-3,-26
C/C(=N\N(c1ccccc1)c1ccccc1)c1ccco1,63,5,-19,-1,-2,9
COc1ccccc1-c1cc(N)n(S(=O)(=O)c2cccc3nsnc23)n1,9,6,-11,-3,-8,1
C=CS(=O)(=O)N(Cc1ccccc1)[C@H](CO)CC(C)C,x,x,x,x,0,x
CC(C)Cc1nc2oc3c(Cl)ncnc3c2c2c1CCC2,-9,11,86*,-3,3,-4
COc1cc(Br)c(/C=C/c2ccc3cccc(O)c3n2)cc1OC,x,1,17,9,3,57*
CCC(CCNC(=O)c1ccccc1)(CCNC(=O)c1ccccc1)[N+](=O)[O-],x,x,x,x,0,x
COc1ccccc1NC(=O)CN1CCC(n2nnc3cc(F)ccc32)CC1,33,28,-13,5,0,-1
COC(=O)c1sc(S(=O)(=O)Nc2c(C)nn(C)c2C)c(C(=O)OC)c1C,x,x,x,x,-1,x
CC(=O)Nc1ccc(NC(=O)CCc2nc3sc4c(c3c(=O)[nH]2)CCCC4)cc1,x,5,x,1,-1,-10
Fc1ccc2nc(Nc3nc4cc5c(cc4s3)OCO5)sc2c1,-30,23,12,9,31*,-5
Oc1ccc(/C=N/Nc2ccc(Cl)nn2)c(O)c1O,x,27,2,-12,22*,19
